Source: ChEMBL document CHEMBL1132235, “Thioamides: synthesis, stability, and immunological activities of thioanalogues of Imreg. Preparation of new thioacylating agents using fluorobenzimidazolone derivatives” (1999)

How the values were obtained:
[1] = test system: Mus musculus; experiment: In vivo functional activity against Blood Immunophenotyping in mice at 125 mg/kg dose using NK+ as cell subset
Method in brief: (§1)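 Female C57BL/6 mice, 6–8 weeks old, groups of seven, dosed i.p. once daily for four consecutive days (0, 50, 100 or 125 mg/kg) and sacrificed on day 5. Blood and spleen cells were lysed in ACK buffer (pH 7.3, 5 min), washed in PBS and stained 45 min on ice with FITC/PE surface-marker antibodies. Cells were fixed in 1% paraformaldehyde and read by flow cytometry. Values are relative subset percentages, compared by unpaired t test.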

[2] = test system: Mus musculus; experiment: In vivo functional activity against Blood Immunophenotyping in mice at 50 mg/kg dose using CD4+CD45+ as cell subset; method in brief: as §1
[3] = test system: Mus musculus; experiment: In vivo functional activity against Blood Immunophenotyping in mice at 50 mg/kg dose using NK+ as cell subset; method in brief: as §1
[4] = test system: Mus musculus; experiment: In vivo functional activity against spleen Immunophenotyping in mice at 0 mg/kg dose using CD4+CD45+ as cell subset; method in brief: as §1
[5] = test system: Mus musculus; experiment: In vivo functional activity against spleen Immunophenotyping in mice at 0 mg/kg dose using LY5+ as cell subset; method in brief: as §1
[6] = test system: Mus musculus; experiment: In vivo functional activity against spleen Immunophenotyping in mice at 0 mg/kg dose using NK+CD3+ as cell subset; method in brief: as §1
[7] = test system: Mus musculus; experiment: In vivo functional activity against spleen Immunophenotyping in mice at 0 mg/kg dose using TCR+ as cell subset; method in brief: as §1
[8] = test system: Mus musculus; experiment: In vivo functional activity against spleen Immunophenotyping in mice at 100 mg/kg dose using CD4+CD45+ as cell subset; method in brief: as §1
[9] = test system: Mus musculus; experiment: In vivo functional activity against spleen Immunophenotyping in mice at 100 mg/kg dose using CD8+CD45+ as cell subset; method in brief: as §1
[10] = test system: Mus musculus; experiment: In vivo functional activity against spleen Immunophenotyping in mice at 100 mg/kg dose using LY5+ as cell subset; method in brief: as §1
[11] = test system: Mus musculus; experiment: In vivo functional activity against spleen Immunophenotyping in mice at 100 mg/kg dose using NK+CD3+ as cell subset; method in brief: as §1
[12] = test system: Mus musculus; experiment: In vivo functional activity against spleen Immunophenotyping in mice at 100 mg/kg dose using TCR+ as cell subset; method in brief: as §1
[13] = test system: Mus musculus; experiment: In vivo functional activity against spleen Immunophenotyping in mice at 125 mg/kg dose using CD4+CD45+ as cell subset; method in brief: as §1
[14] = test system: Mus musculus; experiment: In vivo functional activity against spleen Immunophenotyping in mice at 125 mg/kg dose using CD8+CD45+ as cell subset; method in brief: as §1
[15] = test system: Mus musculus; experiment: In vivo functional activity against spleen Immunophenotyping in mice at 125 mg/kg dose using LY5+ as cell subset; method in brief: as §1
[16] = test system: Mus musculus; experiment: In vivo functional activity against Blood Immunophenotyping in mice at 0 mg/kg dose using CD4+CD45+ as cell subset; method in brief: as §1
[17] = test system: Mus musculus; experiment: In vivo functional activity against Blood Immunophenotyping in mice at 0 mg/kg dose using NK+ as cell subset; method in brief: as §1
[18] = test system: Mus musculus; experiment: In vivo functional activity against Blood Immunophenotyping in mice at 100 mg/kg dose using CD4+CD45+ as cell subset (value in parentheses indicate P value); method in brief: as §1
[19] = test system: Mus musculus; experiment: In vivo functional activity against Blood Immunophenotyping in mice at 100 mg/kg dose using NK+ as cell subset; method in brief: as §1
[20] = test system: Mus musculus; experiment: In vivo functional activity against Blood Immunophenotyping in mice at 125 mg/kg dose using CD4+CD45+ as cell subset; method in brief: as §1
[21] = test system: Mus musculus; experiment: In vivo functional activity against spleen Immunophenotyping in mice at 125 mg/kg dose using NK+CD3+ as cell subset; method in brief: as §1
[22] = test system: Mus musculus; experiment: In vivo functional activity against spleen Immunophenotyping in mice at 125 mg/kg dose using TCR+ as cell subset; method in brief: as §1
[23] = test system: Mus musculus; experiment: In vivo functional activity against spleen Immunophenotyping in mice at 50 mg/kg dose using CD4+CD45+ as cell subset; method in brief: as §1
[24] = test system: Mus musculus; experiment: In vivo functional activity against spleen Immunophenotyping in mice at 50 mg/kg dose using CD8+CD45+ as cell subset; method in brief: as §1
[25] = test system: Mus musculus; experiment: In vivo functional activity against spleen Immunophenotyping in mice at 50 mg/kg dose using LY5+ as cell subset; method in brief: as §1
[26] = test system: Mus musculus; experiment: In vivo functional activity against spleen Immunophenotyping in mice at 50 mg/kg dose using NK+CD3+ as cell subset; method in brief: as §1
[27] = test system: Mus musculus; experiment: In vivo functional activity against spleen Immunophenotyping in mice at 50 mg/kg dose using TCR+ as cell subset; method in brief: as §1
[28] = test system: Mus musculus; experiment: In vivo functional activity against spleen Immunophenotyping in mice at 0 mg/kg dose using CD8+CD45+ as cell subset; method in brief: as §1

N[C@@H](Cc1ccc(O)cc1)/C(S)=N/CC(=O)NCC(=O)O
Activity [1]: 6.29 | Activity [2]: 23.94 | Activity [3]: 6.37 | Activity [4]: 41.73 | Activity [5]: 38.03 | Activity [6]: 2.37 | Activity [7]: 58.54 | Activity [8]: 34.63 | Activity [9]: 6.93 | Activity [10]: 40.79 | Activity [11]: 2.99 | Activity [12]: 52.63 | Activity [13]: 31.93 | Activity [14]: 5.46 | Activity [15]: 50.71 | Activity [16]: 22.56 | Activity [17]: 8 | Activity [18]: 22.9 | Activity [19]: 5.84 | Activity [20]: 28.89 | Activity [21]: 3.37 | Activity [22]: 43.59 | Activity [23]: 43.1 | Activity [24]: 5.77 | Activity [25]: 38.56 | Activity [26]: 2.7 | Activity [27]: 59.07 | Activity [28]: 4.97
